Results of several laboratories.
Protocols differ between the studies behind these lines.
Target: Ephrin type-B receptor 1 (EPHB1, Homo sapiens, UniProt P54762)

Compound | observed | mode | method | tested at | endpoint | value
O=C1NC(c2ccccn2)Sc2ccccc21 (stereo not shown) | cell-free assay | – | competition with immobilised ligand | 1 µM | remaining binding | 90%
Oc1cccc(-c2nc(N3CCOCC3)c3oc4ncccc4c3n2)c1 | enzyme activity | inhibitor | – | 10 µM | remaining activity | 131%
COc1cc2ncnc(Nc3ccc(Oc4ccccc4)c(C)c3C)c2cc1OC | enzyme activity | inhibitor | – | 1 µM | inhibition | 3%
O=C(NS(=O)(=O)c1ccc(NCC2CCOCC2)c([N+](=O)[O-])c1)c1ccc(N2CCN(Cc3ccc(C(F)(F)F)cc3-c3ccc(Cl)cc3)CC2)cc1Oc1cnc2[nH]ccc2c1 | cell-free assay | – | competition with immobilised ligand | 1 µM | remaining binding | 100%
O=C(Nc1cnn(-c2csc(C(=O)NC3COC3)c2)c1)Nc1ccccc1Cl | enzyme activity | inhibitor | – | 5 µM | remaining activity | 100%
COc1cc(Nc2cnc(C#N)c(O[C@H](C)CN(C)C)n2)ncc1-c1cnn(C)c1 | enzyme activity | inhibitor | radiometric | 1 µM | remaining activity | 100%
Cc1ccc(C(=O)NCc2ccsc2)cc1C#Cc1cn(C(C)C)c2ncnc(N)c12 | enzyme activity | inhibitor | – | 1 µM | activity vs control | 12%
CCN(CC)c1ccc(C2=NNC(=O)CC2C)cc1[N+](=O)[O-] (stereo not shown) | enzyme activity | inhibitor | – | 10 µM | remaining activity | 97%
CCN(CC)CCNC(=O)c1c(C)[nH]c(/C=C2\C(=O)Nc3ccc(F)cc32)c1C | enzyme activity | inhibitor | – | 0.3 µM | inhibition | 34%
N#CCCc1ccc2c(c1)-c1[nH]c3ccc([N+](=O)[O-])cc3c1CC(=O)N2 | cell-free assay | – | – | 0.5 µM | remaining signal | 99.1%
Cc1ccc(Nc2nccc(N(C)c3ccc4c(C)n(C)nc4c3)n2)cc1S(N)(=O)=O | enzyme activity | inhibitor | – | 10 µM | inhibition | 63%
Cc1cc(NC(=O)c2cccc3cc(-c4cccc5[nH]nc(N)c45)ccc23)ccc1F | enzyme activity | inhibitor | – | 0.1 µM | activity vs control | 127%
CC(C)(O)[C@H]1CC[C@H](Nc2ccc3ncc(-c4cccc(C(F)(F)F)c4)n3n2)CC1 | enzyme activity | inhibitor | – | 1 µM | remaining activity | 85%
O=C(Nc1ccc(Oc2ccc(F)cc2)cc1)N1CCc2ncccc2[C@H]1c1ccc(F)cc1 | cell-free assay | – | competition with immobilised ligand | 1 µM | remaining binding | 100%
CS(=O)(=O)CCNCc1ccc(-c2ccc3ncnc(Nc4ccc(OCc5cccc(F)c5)c(Cl)c4)c3c2)o1 | cell-free assay | – | – | 0.5 µM | remaining signal | 104%
CNCc1ccccc1-c1csc([C@@H](C)Nc2nc(C)nc3cc(OC)c(OC)cc23)c1 | cell-free assay | – | competition with immobilised ligand | 1 µM | remaining binding | 100%
O=C1Nc2ccc(Cl)cc2C1=Cc1cc(Cl)c(O)c(Cl)c1 | cell-free assay | – | – | 0.5 µM | remaining signal | 91%
COc1cc(Cl)c(C(=O)N[C@@H](CN[C@H]2CC[C@@H](N)CC2)Cc2ccc(C#N)cc2)cc1-c1ccc(CN[C@H](C)c2ccc(C)cc2)o1 | enzyme activity | inhibitor | – | 1 µM | remaining activity | 122%
C=CC(=O)Nc1cc(Nc2nccc(Nc3cc(Cl)c(F)cc3C(C)(C)O)n2)c(OC)cc1N1CC[C@@H](N(C)C)C1 | enzyme activity | inhibitor | – | 1 µM | inhibition | 24%
O=C(NCc1ncc(C(F)(F)F)cc1Cl)c1ccc2c(c1)C1(CCS(=O)(=O)CC1)[C@@H](C1CC1)N2S(=O)(=O)c1ccc(F)cc1 | cell-free assay | – | competition with immobilised ligand | 1 µM | remaining binding | 100%
O=C1NC(=O)c2cc(Nc3ccc(F)cc3)c(Nc3ccc(F)cc3)cc21 | cell-free assay | – | – | 0.5 µM | remaining signal | 103%
COc1cc(/C=C/C(=O)CC(=O)/C=C/c2ccc(O)c(OC)c2)ccc1O | enzyme activity | inhibitor | – | 1 µM | activity vs control | 100%
O=C(NC[C@@H]1[C@H]2CN(C(=O)OCc3cc(C(F)(F)F)cc(C(F)(F)F)c3)C[C@@H]12)c1ccc2[nH]nnc2c1 | cell-free assay | – | competition with immobilised ligand | 1 µM | remaining binding | 100%
COc1cc(-c2cc(-c3ccc(N4CCNCC4)cc3)cnc2C)cc(OC)c1OC | enzyme activity | inhibitor | – | 1 µM | inhibition | 6%
Cc1c(NC(=O)c2cc(C(N)=O)nc3cc(F)ccc23)c(C(F)(F)F)nn1Cc1ccc(C#N)cc1 | cell-free assay | – | competition with immobilised ligand | 1 µM | remaining binding | 66%
CC(C)(C)c1nc(-c2cccc(NS(=O)(=O)c3c(F)cccc3F)c2F)c(-c2ccnc(N)n2)s1 | enzyme activity | inhibitor | radiometric | 1 µM | remaining activity | 94%
CC(C)CC(=O)N1CCc2nc(-c3ccc(Br)cc3)nc(N(C)Cc3ccccc3)c2C1 | cell-free assay | – | competition with immobilised ligand | 0.1 µM | remaining binding | 100%
FC(F)c1nc2ccccc2n1-c1nc(N2CCOCC2)nc(N2CCOCC2)n1 | enzyme activity | inhibitor | – | 10 µM | remaining activity | 96%
